According to paper PMC8521312 (The EMBO Journal, 2021):
“Also recorded” adds a separate entry of the source.

Tests used:
[1] = test system: nucleolin-Kif5a motor complex; settings: ref Perry et al, 2016, cited from earlier work
AS1411 DNA aptamer = experiment: ELISA assay for AS1411-binding peptides; settings: 0.04 μM aptamer, PBS, 1 h, room temperature, n = 3 technical replicates
How it was run: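 Streptavidin-coated wells were washed in PBS-T, loaded with 0.025 μM biotinylated peptide for 1 h at room temperature, and blocked with 1% BSA/PBS for 30 min at 37°C. DIG-labelled aptamer or control aptamer was added, then HRP anti-DIG (1/2,000 in 1% BSA-PBS, 30 min, 37°C). TMB substrate was read by absorbance at […]. PBS-T washes were done between steps.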

axonal Inpp5f mRNA = experiment: FISH of axonal Inpp5f mRNA in DRG neurons; assay type: cell-based, rat; settings: 10 µM AS1411 or control aptamer, 48 h, replated 18 h; n = 11–19 cells per sample; P < 0.05
[2] = test system: nucleolin mRNA and protein; experiment: Nucleolin knockdown in DRG neurons; assay type: cell-based, rat; settings: siRNA targeting 3′UTR of nucleolin mRNA, 50 nM printed for control siRNAs; 96 h
How it was run: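 Three hours after plating, neurons were transfected with control siRNA (50 nM as printed) or either of two siRNAs against the nucleolin 3′UTR using a lipid transfection reagent. Cultures were fixed 96 h later for FISH/immunofluorescence. Sister cultures gave mRNA by RT-ddPCR and protein by immunoblot (milk block, HRP secondary 1:10,000, ECL).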

DRG neurons = experiment: Hypotonic challenge; assay type: cell-based, mouse; settings: ddH2O, 17–24 cells per sample, three biological repeats
HEK-293 cells = experiment: Hypotonic challenge; assay type: cell-based, human; settings: ddH2O, n = 24 cells per sample, p < 0.05, p < 0.01

GGTGGTGGTGGTTGTGGTGGTGGTGG [AS1411]
axonal growth ([1]; AS1411 perturbation of kinesin–nucleolin interactions): accelerated axonal growth | association of nucleolin with Kif5a motor complex [1]: reduced; also recorded: perturbs the association of nucleolin with the Kif5a motor complex | nucleolin localization to axons [1]: perturbs nucleolin localization to axons | binding of aptamer to GAR-derived peptides of 22–28 residues (AS1411 DNA aptamer): showed binding | axonal Inpp5f mRNA (FISH) (axonal Inpp5f mRNA): significant reduction in axonal Inpp5f mRNA

siRNA 1: GUUGAAUGACAGAGCCUUUUU; siRNA 2: GGACAUUCCAAGACAGUAAUU
endogenous nucleolin mRNA and protein [2]: significantly reduced

B1: Ncl ΔGAR: HA-Dendra2-nucleolin with a GAR domain deletion (protein)
chain: MVKLAKAGKTHGEAKKMAPPPKEVEEDSEDEEMSEDEDDSSGEEEVVIPQKKGKKATTTPAKKVVVSQTKKAAVPTPAKKAAVTPGKKAVATPAKKNITPAKVIPTPGKKGAAQAKALVPTPGKKGAATPAKGAKNGKNAKKEDSDEDEDEEDEDDSDEDEDDEEEDEFEPPIVKGVKPAKAAPAAPASEDEEDDEDEDDEEDDDEEEEDDSEEEVMEITTAKGKKTPAKVVPMKAKSVAEEEDDEEEDEDDEDEDDEEEDDEDDDEEEEEEEPVKAAPGKRKKEMTKQKEAPEAKKQKVEGSEPTTPFNLFIGNLNPNKSVNELKFAISELFAKNDLAVVDVRTGTNRKFGYVDFESAEDLEKALELTGLKVFGNEIKLEKPKGRDSKKVRAARTLLAKNLSFNITEDELKEVFEDAMEIRLVSQDGKSKGIAYIEFKSEADAEKNLEEKQGAEIDGRSVSLYYTGEKGQRQERTGKTSTWSGESKTLVLSNLSYSATKETLEEVFEKATFIKVPQNPHGKPKGYAFIEFASFEDAKEALNSCNKMEIEGRTIRLELQGSNSRSQPSKTLFVKGLSEDTTEETLKESFEGSVRARIVTDRETGSSKGFGFVDFNSEEDAKAAKEAMEDGEIDGNKVTLDWAKPKKPQGKKTKFE
modifications: left off: HA, N-terminal, kept | Dendra2, N-terminal, kept
reduction of nucleolar signal on hypotonic challenge, FL vs ΔGAR (DRG neurons): no difference between full‐length and ΔGAR mutant nucleolin | reduction of nucleolar signal on hypotonic challenge, FL vs ΔGAR (HEK-293 cells): Significant differences between full‐length and GAR deletion nucleolin
